Screens (PubChem BioAssay)
This is a sample that favours compounds with a hit; in the whole collection about 1.1% have one here.
Furin inh – human furin inhibitors, primary screen, biochemical, fluorescence intensity. P09958. purified furin, fluorogenic substrate cleavage. inhibition, % at 20 µM or 30 µM. hit rate 0.061% among 220,000. AID 463115, 2010; in the data active = inhibition above about 25%
FXIIa inh 1536 – human FXIIa protease inhibitors, primary screen, biochemical, 1536-well. hit rate 0.3% among 220,000. inhibition, % at 5 µM. purified FXIIa, Boc-QGR-AMC fluorogenic substrate, 2 h; in the data active = inhibition above about 40%;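 note: 0% = enzyme with no compound and 100% = blank without enzyme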
Target sequence (P00748 20-372 limits assumed): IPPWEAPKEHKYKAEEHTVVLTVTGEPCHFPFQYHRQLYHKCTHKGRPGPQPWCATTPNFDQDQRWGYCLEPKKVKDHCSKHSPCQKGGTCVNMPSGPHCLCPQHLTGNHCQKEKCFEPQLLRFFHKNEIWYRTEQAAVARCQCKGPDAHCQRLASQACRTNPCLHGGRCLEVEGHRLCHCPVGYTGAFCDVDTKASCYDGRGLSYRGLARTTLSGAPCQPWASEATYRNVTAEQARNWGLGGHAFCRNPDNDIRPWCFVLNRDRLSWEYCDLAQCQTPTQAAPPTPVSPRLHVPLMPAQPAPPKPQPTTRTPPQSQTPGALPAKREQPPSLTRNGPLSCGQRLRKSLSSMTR
Target sequence (P00748 373-615 limits assumed): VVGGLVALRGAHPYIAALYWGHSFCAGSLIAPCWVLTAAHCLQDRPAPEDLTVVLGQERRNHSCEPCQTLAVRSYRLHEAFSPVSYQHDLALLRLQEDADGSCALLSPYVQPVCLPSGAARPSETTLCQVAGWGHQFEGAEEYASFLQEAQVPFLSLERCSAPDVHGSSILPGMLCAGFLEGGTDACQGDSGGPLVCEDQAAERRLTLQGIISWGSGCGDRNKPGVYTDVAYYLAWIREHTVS
hK5 inh – human KLK5 protease inhibitors, primary screen, biochemical, 1536-well. hit rate 0.59% among 210,000. inhibition, % at 5 µM. recombinant hK5, fluorogenic AMC substrate cleavage. AID 873, 2007;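 active = inhibition of 40% or more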;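 note: 0% = enzyme controls without compound and 100% = no-enzyme blanks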
FXIa inh – human FXIa protease inhibitors, primary screen, biochemical, 1536-well | Coagulation factor XI (Homo sapiens), P03951 | purified FXIa, Boc-Glu-Ala-Arg-AMC fluorogenic substrate | inhibition, % at 5 µM | hit rate 0.14% among 220,000 | AID 798, 2007;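 active = inhibition of at least 40%; inactive = inhibition below 40%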;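 note: fluorescence of freed AMC excited at 355 nm; 0% = enzyme without compound and 100% = no enzyme blank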
Thrombin inh – human alpha-thrombin inhibitors, primary screen, counter-screen for coagulation protease inhibitor project, biochemical, 1536-well, fluorogenic AMC substrate. Boc-VPR-AMC fluorogenic substrate cleavage. inhibition, % at 5 µM. hit rate 0.26% among 220,000;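 active = inhibition at or above 40%; inactive = inhibition below 40%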;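 note: 0% = enzyme with no compound and 100% = wells without enzyme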
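Assay system: human alpha-thrombin enzyme. Reagent: Boc-VPR-AMC substrate, 15 µM final. Compound dosing: one concentration per compound, 5 µM, with 0.2% DMSO. Incubation: room-temperature reaction. Technique: AMC fluorescence, 355/460 nm. Measure: % inhibition relative to enzyme controls and enzyme-free blanks.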
Numbers without * were called inactive; x = no result shown.

SMILES	Furin inh	FXIIa inh 1536	hK5 inh	FXIa inh	Thrombin inh
CCCCCC(=O)N(CN1C(=O)CCC1=O)c1ccccc1	32*	5	-11	6	0
CCCCC(=O)NS(=O)(=O)c1ccc(NS(C)(=O)=O)cc1	-11	5	-6	5	-1
CCCC(=O)n1nc(-c2ccc(Cl)cc2)nc1SC	-15	14	-4	0	52*
Cc1cc(C)c2c3c(sc2n1)C(c1cccc(F)c1)C(C#N)=C(N)O3 (stereo unspecified)	-13	10	14	4	60*
O=C(Nc1ccncc1)C1CCC(CNS(=O)(=O)c2cccc3nsnc23)CC1 (stereo unspecified)	-10	2	0	4	-4
COCCNC(=O)C(c1ccc(C)o1)N(C(=O)c1snc(C(N)=O)c1N)c1ccc(C)c(C)c1 (stereo unspecified)	-15	26	44*	12	20
COc1ccc(CCNC(=O)CC2SC(=NCCc3ccccc3)NC2=O)cc1 (stereo unspecified)	-14	-2	-2	-4	-5
CC(C)(C)c1ccc(Cn2nnc3c(=O)[nH]c(C4CCCN(C(=O)Cc5cccs5)C4)nc32)cc1 (stereo unspecified)	-18	-5	-5	-4	2
N#Cc1cnn(Cc2ccccc2)c1N	-23	0	-23	-17	9
O=C1CC(O)(C(F)(F)F)Oc2c1ccc1ccccc21 (stereo unspecified)	-44	15	93*	8	30
Cc1ccc(OCc2n[nH]c(=S)n2N)cc1C	-36	9	1	-2	101*
O=C(Nc1nc(-c2cccs2)cs1)c1ccc(Cl)cc1	-22	14	6	43*	75*
O=C(Nc1nc(-c2ccncc2)cs1)c1ccco1	0	13	-8	1	-7
Cc1cccc2cc(CN(Cc3nnnn3C3CCCCC3)C3CCCC3)c3nnnn3c12	-20	18	-19	9	5
Cn1c(CN2CCCCC2)nc2cc(NS(=O)(=O)c3ccc(Cl)cc3)ccc21	-16	17	3	5	76*
COC(=O)c1cccc(NS(=O)(=O)c2ccc(OC)cc2)c1C	-10	15	-13	7	0
CC1(C)CC(=O)C2=C(C1)N(Cc1ccccc1)C(=O)C2(NC(=O)C(C)(C)C)C(F)(F)F (stereo unspecified)	-16	14	53*	15	19
CC(C)c1ccc(NC(=S)Nc2ccc3cn[nH]c3c2)cc1	-22	7	3	1	42*
O=C(O)Cc1ccc2oc(-c3cccnc3)nc2c1	-18	5	12	3	-2
COC(=O)CSc1nc2cc(OC)ccc2n1C	-3	11	1	7	3
N=c1c2cn[nH]c2nc(SCC(=O)c2ccc(Br)cc2)n1-c1ccc(Br)cc1	-28	5	-1	-4	12
O=C(CSC1CC(=O)N(CCc2ccccc2)C1=O)Nc1ccc(Br)cc1 (stereo unspecified)	-21	17	42*	-2	5
CSCCC(NC(=O)c1ccc(Br)cc1)C(=O)O (stereo unspecified)	-19	5	-4	-2	-7
COc1nc(NCCN2CCOCC2)nc(Nc2ccccc2)n1	-25	22	69*	4	13
CCOC(=O)CSc1n[nH]c(NC(=O)c2cccc(C(F)(F)F)c2)n1	-18	15	39	-8	78*
SMILES	Furin inh	FXIIa inh 1536	hK5 inh	FXIa inh	Thrombin inh
CC(C)OCC1CC(CC(=O)Nc2ccc([N+](=O)[O-])cc2)C(=O)O1 (stereo unspecified)	-17	4	-1	-5	-13
Cn1cccc1CC(=O)N/N=C/c1cccc2ccccc12	-8	11	-14	10	8
CN(C)S(=O)(=O)c1ccc(C(=O)Oc2cc(=O)[nH]c3ccccc23)cc1	-19	27	12	10	40*
CCNc1nc(NCC)nc(OCCNS(=O)(=O)c2cc(C)ccc2C)n1	-10	0	53*	20	34
CCC(CO)NC1=C([N+](=O)[O-])C(=O)CC(C)(C)C1 (stereo unspecified)	-10	18	50*	18	15
COc1cccc(Oc2c(C)oc3c(CN4CCCC4)c(O)ccc3c2=O)c1	-18	-10	-8	-6	-7
O=C(Nc1nc(-c2cccs2)cs1)c1cccc(S(=O)(=O)N2CCCCC2)c1	-22	12	-9	-6	15
Oc1ccc(/C=N/Nc2nc(-c3cccnc3)nc3ccccc23)c(O)c1	-2	25	40	42*	7
